Assay results published in PubChem BioAssay AID1424 (The Scripps Research Institute Molecular Screening Center, 2008).
Out of some 220,000 compounds screened, about 390 (0.18%) were called active.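 Rule for the calls: active = activation above its plate's cutoff, the mean activation of test wells on that plate plus 3 SD (cut at about 19% in these data); inactive = the rest.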 This excerpt belongs to a sample that is enriched for actives.

Test system: transient receptor potential cation channel N1 (TRPN1/NompC), Danio rerio
Assay: TRPN1 activation via calcium influx – cell-based, HEK293, calcium fluorescence, zebrafish, primary screen (AID 1424);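 note: 0% = DMSO alone and 100% = 87 µM carbachol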
Conditions: HEK293 zebrafish TRPN1-YFP, Fluo-8 calcium fluorescence; at 3 µM; hits give high values; 100% = response to 87 µM carbachol
How it was run: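 Assay system: Zebrafish TRPN1-YFP in HEK293 cells | Incubation: Dye loading 1 h at 37 °C, then 30 min room temperature | Measured by: Kinetic Fluo-8 fluorescence, ex 470-495, em 515-575 nm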

Structure (SMILES) | activation
CC(=O)Oc1ccccc1C(=O)Nc1ncc([N+](=O)[O-])s1 | 22.2% (active)
O=C(NCCCn1ccnc1)C(=O)NCC1OCCN1S(=O)(=O)c1cc(F)ccc1F (centres undefined) | 1% (inactive)
COc1cc(OC)cc(C(=O)N[C@H](C(=O)Nc2nc3ccccc3[nH]2)C(C)C)c1 | -2.24% (inactive)
C/C(=N\NC(=O)CC(C)C)c1c(C(F)(F)F)[nH]n(-c2nc3ccccc3s2)c1=O | -0.3% (inactive)
CC(C)(C)c1cc(NC(=O)NN2CCOCC2)nn1-c1c(Cl)cc(Cl)cc1Cl | 0.61% (inactive)
CSc1cccc(NC(=S)N(Cc2ccccc2)Cc2ccccn2)c1 | -0.2% (inactive)
O=C1CC(N2CCN(c3ccc(F)cc3)CC2)C(=O)N1c1ccccc1 (centres undefined) | 0.96% (inactive)
CCOC(=O)COc1nc(C)cc(C(F)(F)F)c1C#N | -0.81% (inactive)
c1ccc2c(c1)OCCOCCOCCO2 | -2.17% (inactive)
O=C(NCCc1c[nH]c2ccccc12)C(=O)NCC1CCCO1 (centres undefined) | 0.46% (inactive)
COc1ccc(C(=O)N/N=C(\C)CC(=O)Nc2ccc(Cl)cn2)cc1 | -1.34% (inactive)
CN1CCN(c2cc3c(cc2F)c(=O)c(C(=O)O)cn3CCF)CC1 | 1.93% (inactive)
O=C(Nc1nc2ccc([N+](=O)[O-])cc2s1)c1ccncc1 | 4.01% (inactive)
Cc1nn(C)cc1N1C(=O)c2cccc3c(N)ccc(c23)C1=O | 23.7% (active)
Cc1cc(OCC(=O)NC2CCN(C)CC2)ccc1[N+](=O)[O-] | 1.92% (inactive)
O=C(O)CCC(=O)Nc1nc2ccc([N+](=O)[O-])cc2s1 | -0.08% (inactive)
C/C=N/N(c1ccccc1)c1ccccc1 | 0.69% (inactive)
CCOc1ccc(-n2c(O)c(/C=N/c3ccnn3Cc3ccncc3)c3ccccc3c2=O)cc1 | 0.39% (inactive)
Cc1ccc(S(=O)(=O)N2CCOCC2)cc1NC(=O)CSc1nnc(N)s1 | 0.64% (inactive)
NS(=O)(=O)c1ccc(NC(=O)COC(=O)c2ccc(Cl)nc2)cc1 | 1.46% (inactive)

Structure (SMILES) | activation
Cc1cc(N2CCN(c3ccc(F)cc3)CC2)n2ncnc2n1 | 1.97% (inactive)
CCN(CC)c1ccc2cc(C(=O)O)c(=O)oc2c1 | 1.02% (inactive)
CCO/N=C(/C)c1c(O)cc(-c2ccccc2)n(-c2ccccc2)c1=O | 0.61% (inactive)
Cc1c(Cl)cccc1NC(=O)Nc1ccc(C(=O)N2CCCC2)cc1 | -0.96% (inactive)
CC#CC[N+](C)(C)CCCCCC | -0.58% (inactive)
CC1(C)CC(=O)C(C2c3ccccc3S(=O)(=O)c3ccccc32)C(=O)C1 | -1.19% (inactive)
CCc1c(O)cc2n(c1=O)-c1ccccc1C2(C)C | 1.3% (inactive)
CCOc1ccc(NC(=O)c2ccccc2NS(C)(=O)=O)cc1 | 0.2% (inactive)
CCn1c(CSc2ncccn2)nnc1SCC(=O)N1c2ccccc2CC1C (centres undefined) | -0.46% (inactive)
CC(=O)Nc1ccccc1C(=O)C(=O)Nc1ccc(F)cc1 | 0% (inactive)
CCOC(=O)CC1C(=O)NCCN1C(=O)COc1ccc(Br)cc1C (centres undefined) | -0.63% (inactive)
CC(C)(C)C(=O)CSc1nc2ccccc2o1 | -0.66% (inactive)
Cc1ccccc1NC(=S)NNC(=O)c1cccc(Br)c1 | 2.03% (inactive)
COc1cccc(NC(=O)COC(=O)CCOc2ccccc2OC)c1 | -1.34% (inactive)
CCOC(=O)CC1C(=O)NCCN1c1nc2c(C)cccn2c(=O)c1/C=C1\SC(=S)N(C(C)CC)C1=O (centres undefined) | 23.3% (active)
COC(=O)c1cc(NC(=O)Cc2ccccc2[N+](=O)[O-])ccc1Cl | -1.23% (inactive)
Fc1ccc(NC(=S)N2CCc3[nH]c4ccccc4c3C2)cc1 | 3.02% (inactive)
Nc1c(C(=O)c2cccs2)sc2nsc(SCCN3CCCCC3)c12 | 33.7% (active)
CC(=O)Nc1ccc(S(=O)(=O)Nc2ccc(-c3ccc4nnc(C)n4n3)cc2)cc1 | 0.58% (inactive)
